17 compounds from ChEMBL document CHEMBL2150855, “Tocotrienamines and tocopheramines: reactions with radicals and metal ions” (Bioorg Med Chem, 2011) can be followed below.

Holding throughout (assay type): functional
Test [1] in a line: Antioxidant activity assessed as ABTS+ free radical scavenging activity by TEAC assay. The method in brief:
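TEAC assay measures reduction of the ABTS radical cation, with results expressed as Trolox equivalents. Data are mean ± SD of three series run in triplicate, with Student–Newman–Keuls post-hoc ANOVA (p<0.05).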

The subject of test [2] is Radical scavenging activity. Put plainly: Antioxidant activity assessed as DPPH free radical scavenging activity.
Test [3] can be described thus: Antioxidant activity assessed as ferric ion reducing power by FRAP method. The method in brief:
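FRAP assay adapted for lipophilic antioxidants: Fe3+–TPTZ complex reduction in 300 mM acetate buffer, pH 3.6, at a 1:500 molar ratio of test compound to ferric ions. Data are mean ± SD of three series run in triplicate, with Student–Newman–Keuls post-hoc ANOVA (p<0.05).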

Test [4] can be described thus: Antioxidant activity assessed as nitration product at 1:1 compound to phenol concentration. The method, boiled down:
(§1)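 FeCl3 used as oxidant at 10:1 and 100:1 molar ratios to test compound, with phenolic substrate at 1:1 to compound (FeCl3/compound/phenolic 10:1:1 or 100:1:1), in 50:50 v/v H2O/EtOH. Percent conversion to nitration product determined. Means of triplicate experiments.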

The nature of test [5]: Antioxidant activity assessed as reduction in copper-mediated ascorbic acid oxidation preincubated for 10 mins measured for every 2 mins upto 2 hrs by UV spectrophotometry. The method, boiled down: (§2)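 Test compound suspension combined with Chelex-treated water containing 2 µM Cu+. Plate pre-incubated 10 min at 37 °C, then ascorbate added (from a 2 mM stock, pH 7) to a starting 200 µM. A265 read every 2 min for 2 h at 37 °C to obtain the initial depletion rate. Ethanol vehicle served as baseline and DTPA as chelator control. Triplicate.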

Test [6] can be described thus: Antioxidant activity assessed as reduction in copper-mediated ascorbic acid oxidation at 100 uM preincubated for 10 mins measured for every 2 mins upto 2 hrs by UV spectrophotometrya. Also on record: scale not given: the % may be the effect or the level left. The method in brief:
as §2

Test [7] can be described thus: Antioxidant activity assessed as formation of DPPH breakdown product at 0.5 mM incubated for 20 mins by HPLC. The method in brief: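 Aerobic DPPH (0.5 mM) mixed with test compound (0.5 mM) and incubated 20 min at room temperature. Reaction products analysed by HPLC, taking the peak area of the product eluting at 4 min. Mean ± SD of five experiments.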
For test [8], the system named is Radical scavenging activity. Kind of test: Antioxidant activity assessed as rate constant for DPPH free radical scavenging activity by stopped flow spectroscopy. The method in brief:
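Stopped-flow rapid mixing with diode-array photometer detection. Antioxidant stocks (ca. 2 mM) and DPPH (200 µM) prepared in ethanol; DPPH (200 µM) in acetonitrile also used. Starting antioxidant concentration after mixing is half the stock. Second-order rate constant derived from the kinetics.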

A short description of test [9]: Antioxidant activity assessed as nitration product using PhOMe as substrate at FeCl3 to compound to phenol concentration 100:1:1. The method in brief: as §1
The nature of test [10]: Antioxidant activity assessed as nitration product using MeOC6H3(Me)2-(2,6) as substrate at FeCl3 to compound to phenol concentration 10:1:1. The method, boiled down: as §1
A short description of test [11]: Antioxidant activity assessed as nitration product using HOC6H3(Me)2-(2,6) as substrate at FeCl3 to compound to phenol concentration 100:1:1. The method in brief:
as §1

Test [12] in a line: Antioxidant activity assessed as nitration product using PhOMe as substrate at FeCl3 to compound to phenol concentration 10:1:1. The method in brief:
as §1

Test [13] is described as follows: Antioxidant activity assessed as nitration product using HOC6H3(t-Bu)2-(2,6) as substrate at FeCl3 to compound to phenol concentration 100:1:1. The method, boiled down: as §1
Test [14] can be described thus: Antioxidant activity assessed as nitration product using HOC6H3(t-Bu)2-(2,6) as substrate at FeCl3 to compound to phenol concentration 10:1:1. The method in brief: as §1
Test [15] in a line: Antioxidant activity assessed as nitration product using MeOC6H3(Me)2-(2,6) as substrate at FeCl3 to compound to phenol concentration 100:1:1. The method in brief: as §1
A short description of test [16]: Antioxidant activity assessed as nitration product using PhOH as substrate at FeCl3 to compound to phenol concentration 10:1:1. The method, boiled down: as §1
Test [17] can be described thus: Antioxidant activity assessed as nitration product at 1:1 compound to salicylic acid concentration. The method in brief: as §1
Test [18] in a line: Antioxidant activity assessed as nitration product using HOC6H3(Me)2-(2,6) as substrate at FeCl3 to compound to phenol concentration 10:1:1. The method, boiled down: as §1
Test [19] can be described thus: Antioxidant activity assessed as nitration product using PhOH as substrate at FeCl3 to compound to phenol concentration 100:1:1. The method in brief:
as §1

Activity calls are given as the source filed them. No cut-off for these calls is given here.

Consider `CC(C)=CCC/C(C)=C/CC/C(C)=C/CC[C@]1(C)CCc2c(C)c(N)c(C)c(C)c2O1`, for which the outcome in test [1], in test [2] and in [3] was Active.

For `Cc1c(O)cc2c(c1C)O[C@](C)(CCC[C@H](C)CCC[C@H](C)CCCC(C)C)CC2`, the Activity in [4] turned out to be 13%. The outcome in test [1], in [2] and in test [3] was Active.

In the case of `Cc1cc(N)cc2c1O[C@](C)(CCC[C@H](C)CCC[C@H](C)CCCC(C)C)CC2`, the outcome in test [1], in test [2] and in test [3] was Active. In addition, the results for the Activity entry in test [5] and in test [6] were “Dose-dependent effect” and 44.7%, respectively.

As for `CC(C)=CCC/C(C)=C/CC/C(C)=C/CC[C@]1(C)CCc2cc(O)cc(C)c2O1`, the outcome in test [1], in [2] and in test [3] was Active.

Take `Cc1c(N)cc2c(c1C)O[C@](C)(CCC[C@H](C)CCC[C@H](C)CCCC(C)C)CC2`: the outcome in [1], in test [2] and in [3] was Active. In addition, the Activity entry in test [5] is “Dose-dependent effect”; in test [6], 35%.

As for `CC(C)=CCC/C(C)=C/CC/C(C)=C/CC[C@]1(C)CCc2cc(N)c(C)c(C)c2O1`, the result in test [1], in [2] and in test [3] was Active.

Regarding `Cc1c(C)c2c(c(C)c1O)CCC(C)(CCC(=O)O)O2` (racemic), the outcome in test [1], in test [2] and in test [3] was Active.

For `Cc1c(C)c2c(c(C)c1O)CC[C@@](C)(CCC[C@H](C)CCC[C@H](C)CCCC(C)C)O2`, the result in test [7] was inactive. Further, the result in [1], in test [2] and in [3] was Active. The Activity in test [8] is 280 L/mol/s.

For `CC(C)=CCC/C(C)=C/CC/C(C)=C/CC[C@]1(C)CCc2cc(O)c(C)c(C)c2O1`, the result in test [1], in test [2] and in test [3] was Active.

As to `CC(C)=CCC/C(C)=C/CC/C(C)=C/CC[C@]1(C)CCc2c(C)c(O)c(C)c(C)c2O1`, the outcome in [1], in [2] and in test [3] was Active.

As to `Cc1c(C)c2c(c(C)c1O)CC[C@@](C)(CCCC(C)CCCC(C)CCCC(C)C(=O)O)O2` (mixture of isomers), the outcome in test [1], in test [2] and in test [3] was Active.

For `Cc1c(C)c2c(c(C)c1N)CC[C@@](C)(CCC[C@H](C)CCC[C@H](C)CCCC(C)C)O2`, the Activity came to 2% in test [9]; 0% in [10]; 9% in test [11]; 0% in test [12]; 0.4% in test [13]; 0.2% in test [14]. In addition, the Activity entry in [5] was “Dose-dependent effect”; in test [16], 12%; in [17], 8%; in test [18] it was 4%; in test [8], 4290 L/mol/s; in test [19], 26%. For the same compound, the Activity in [6] came to 19.5%. The result in [7], in [1], in test [2] and in test [3] was Active. In addition, the result in test [15] was inactive.

Take `Cc1cc(O)cc2c1O[C@](C)(CCC[C@H](C)CCC[C@H](C)CCCC(C)C)CC2`: the outcome in test [1], in test [2] and in test [3] was Active.

Turning to `Cc1c(O)cc2c(c1C)OC(C)(CCC(=O)O)CC2` (racemic), the outcome in test [1], in [2] and in test [3] was Active.

Regarding `Cc1c(O)cc2c(c1C)OC(C)(C)CC2`, the Activity in test [4] was 3%.

`Cc1cc(O)cc2c1OC(C)(CCC(=O)O)CC2` (racemic): the outcome in [1], in test [2] and in [3] was Active.

On to `CC(C)=CCC/C(C)=C/CC/C(C)=C/CC[C@]1(C)CCc2cc(N)cc(C)c2O1`, for which the result in test [1], in [2] and in test [3] was Active.
